Source: PubChem BioAssay (several laboratories)
Shown are actives, neighbours in structure and some others; about 2.4% of the full set was active somewhere.
697 NFkB inh = inhibitors of PMA/ionomycin-induced NF-kB reporter, 697 cells, primary screen, B-cell NF-kB inhibitor project, cell-based, luminescence, uHTS; inhibition, % at 4 µM; 330,000 tested, 0.33% active; AID 435022, 2010; 697 B-cell NF-kB luciferase reporter, 16 h; in the data active = inhibition above about 35%
NR2E3 ag-1 = NR2E3 agonists in two-hybrid cells, primary screen, cell-based, luminescence, CHO-S, Gal4-NCOR/VP16-NR2E3. luciferase. inhibition of corepressor binding, % at 3.98 µM. 360,000 tested, 0.35% active. AID 602229, 2012;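 active = inhibition above the mean of all tested compounds plus 3 SD, cut at about 70% in these data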;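 note: 0% = DMSO with NR2E3 transfected cells and 100% = cells lacking NR2E3 construct; higher means lower luciferase signal from less NR2E3 corepressor binding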
Target sequence (Q9Y5X4 whole entry, looked up, the tested form may be a part): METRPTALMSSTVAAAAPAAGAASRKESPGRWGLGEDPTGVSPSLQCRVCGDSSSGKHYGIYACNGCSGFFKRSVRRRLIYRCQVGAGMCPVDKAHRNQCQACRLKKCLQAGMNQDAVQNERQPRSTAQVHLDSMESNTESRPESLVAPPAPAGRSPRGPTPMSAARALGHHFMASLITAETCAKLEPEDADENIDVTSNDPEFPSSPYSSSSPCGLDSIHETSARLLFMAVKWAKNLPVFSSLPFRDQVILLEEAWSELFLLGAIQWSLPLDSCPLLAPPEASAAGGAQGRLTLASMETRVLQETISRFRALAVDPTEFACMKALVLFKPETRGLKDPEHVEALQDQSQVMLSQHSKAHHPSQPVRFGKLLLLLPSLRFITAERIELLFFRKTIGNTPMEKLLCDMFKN
NR2E3 ag-2 = inhibitors of NR2E3-RetCOR corepressor binding, primary screen, NR2E3 agonist project, biochemical, TR-FRET, GST-NR2E3, biotin-RetCOR. Photoreceptor-specific nuclear receptor (Homo sapiens), Q9Y5X4. 1536-well. inhibition of corepressor binding, % at 4.78 µM. 320,000 tested, 0.12% active. AID 2300, 2010;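 active = percent inhibition above the cutoff of mean plus 3 SD of all tested compounds, set per screening campaign, cut at about 20% in these data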;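 note: 0% = DMSO wells and 100% = biotin wells as full block of FRET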
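Material: NR2E3–RetCOR corepressor complex | Quantity: 1.35 nM GST-tagged NR2E3 final | Schedule: 5 h at 4 °C | Replication: Singlicate compound wells | Reagent: RetCOR corepressor, biotinylated, 7 nM | Controls: Biotin wells as high control, 0.6% DMSO wells as low control | Signal: TR-FRET, Eu(K)-anti-GST donor, streptavidin-D2 acceptor, ex 340, em 617/671 nm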
MPTP block = mitochondrial permeability transition pore inhibitors, primary screen, biochemical, isolated mouse mitochondria, absorbance. Ca2+ swelling absorbance, 30 min. inhibition, % at 10 µM. AID 602449, 2012. 360,000 tested, 1.4% active;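 active = inhibition of 50% or more, scaled per plate between neutral and stimulator controls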;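 note: 0% = DMSO wells given calcium and 100% = 1 mM EGTA wells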
Jurkat NFkB inh = inhibitors of induced NF-kB luciferase reporter, primary screen, TCR NF-kB activation inhibitor project, cell-based, luminescence, uHTS; Jurkat, PMA/ionomycin-induced NF-kB luciferase reporter; inhibition, % at 4 µM; 330,000 tested, 0.53% active; in the data active = inhibition above about 50%
aDG glyco act = activators of alpha-DG glycosylation, primary screen, uHTS, Pro5-aDG cells, AlphaScreen; 360,000 tested, 0.22% active; alpha-DG glycosylation AlphaScreen (IIH6); 0% Pro5, 100% B10-LARGE cell signal; activation, % at 10 µM;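 active = activation of at least 8% versus controls, or a plate z-score of at least 8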;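 note: Pro5 are CHO cells carrying HIG-tagged alpha-DG that lacks glycosylation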
Rh123 counter = fluorescence retest of MPTP screen hits in isolated mitochondria, single concentration | shares compounds with MPTP block | membrane potential, Rhodamine 123 fluorescence | inhibition, % at 10 µM | 5,000 tested, 78% active | AID 624504, 2012; in the data active = inhibition above about 22%;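 note: 0% = DMSO vehicle and 100% = positive control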
Active calls of the source: *; . = no result given.

SMILES	697 NFkB inh	NR2E3 ag-1	NR2E3 ag-2	MPTP block	Jurkat NFkB inh	aDG glyco act	Rh123 counter
S=C(NCc1cccc(Cl)c1)NC1CCCCC1	-7.9	0.8	-0.2	77.3*	-0.3	0.1	67.0*
Cc1cccc(N=C2NC(=O)/C(=C/C=C/c3ccco3)S2)c1	.	-30.9	3.6	8.5	.	0.2	.
CC1(C)SC(=S)N(/N=C/c2ccccc2)C1N(O)C(=O)Nc1ccc([N+](=O)[O-])cc1 (stereo unspecified)	-6.9	-21.2	-1.5	100.9*	-12.8	-0.3	98.2*
CCSc1nnc(NC(=O)Nc2cccc(C)c2)s1	-38.8	-92.0	-3.9	82.4*	-26.7	0.2	83.7*
C=CCCc1ccc(C#N)c(SCc2c(C(=O)OCC)c3cc(OC(C)=O)c(Br)cc3n2C)n1	-7.2	-15.3	-3.3	71.3*	18.1	3.2	75.8*
Cc1cccc(C(=O)NCC(=O)N2CCCCCCC2)c1	1.6	-12.6	2.3	0.1	-11.6	0.1	.
CC(C)(C)OC(=O)N/N=C/c1c[nH]c2ccccc12	-15.0	-47.7	-4.3	0.3	-27.3	-0.3	.
COC(=O)c1ccc2c(c1)C(C)(C)C(/C=C/c1ccc(OC)c(OC)c1OC)=[N+]2C	-21.7	-7.5	1.0	-5.4	9.0	-0.8	.
CCCNC(=S)N1CCN(c2nc(-c3ccc(C)cc3)cs2)CC1	5.6	30.6	-1.8	99.0*	-4.9	0.3	80.6*
CN1CCN(C(=O)c2cc3c(c(-c4cccc(C#CC(C)(C)O)c4)n2)[C@@H](CCO)N(S(=O)C(C)(C)C)C3)CC1 (stereo partly specified)	.	-13.3	.	1.1	.	0.4	.
CCOc1cc(N(CC)CC)ccc1/C=C(/C#N)c1nc2ccccc2[nH]1	-76.5	7.1	0.4	82.5*	-46.2	-0.1	54.4*
CC1(Cc2ccccc2Cl)C(=O)Nc2c(Cl)cccc21 (stereo unspecified)	.	-7.2	.	-0.6	.	0.1	.
CC(C)c1ccc(C2c3[nH]c4ccccc4c3C[C@H]3C(=O)N(c4ccccc4C(=O)N4CCC[C@H]4C(=O)O)C(=O)N23)cc1 (stereo partly specified)	-4.7	-16.4	0.9	-0.3	-8.2	0.1	.
Cc1cc(=O)[nH]c(SCC(=O)/C=C2\N(C)c3ccccc3C2(C)C)n1	4.4	-0.4	0.4	88.7*	13.1	1.1	53.2*
O=C(NC1CCCCCC1)c1c2c(nc3ccccc13)CCN(Cc1ccccc1)C2	-14.7	-30.4	-1.0	7.2	0.5	0.0	.
CCN(CC)CCn1c2ccccc2c2cnc(N)c(C#N)c21	2.1	-53.7	2.3	-1.2	-12.7	0.5	.
COc1ccccc1NS(=O)(=O)c1cccc(NC(=O)c2[nH]c(C)c(C(C)=O)c2C)c1	-18.6	-25.9	-0.1	65.8*	15.1	0.2	63.8*
Cc1cc(OCC(=O)NCC(c2ccc(F)cc2)N2CCOCC2)ccc1Cl (stereo unspecified)	9.7	3.2	1.9	-1.4	-3.0	0.0	.
CCCCCCCn1c(=N)n(CC(=O)c2ccco2)c2ccccc21	-7.1	9.0	2.9	82.9*	13.7	4.7	40.6*
O=C(NCc1ccc(Cl)cc1)N1CCN(Cc2ccccc2)CC1	-12.7	-11.6	0.5	2.1	-17.9	1.5	.
O=Cc1cc2ccccc2nc1SCc1ccc(Cl)cc1	-2.2	-3.7	-5.9	1.2	48.9	-0.3	.
O=C(Nc1cc(Sc2ccccn2)cc([N+](=O)[O-])c1)c1cccc(F)c1	-3.9	-52.5	1.8	96.8*	35.2	0.1	69.6*
COc1ccc(OC)c(-c2csc(NC(=O)CSc3ccc([N+](=O)[O-])cc3)n2)c1	4.5	2.5	2.7	55.6*	17.6	0.5	63.5*
